The target of test [1] is T1, Beta-galactosidase (Bos taurus) (UniProt Q58D55).
T1 sequence (whole entry): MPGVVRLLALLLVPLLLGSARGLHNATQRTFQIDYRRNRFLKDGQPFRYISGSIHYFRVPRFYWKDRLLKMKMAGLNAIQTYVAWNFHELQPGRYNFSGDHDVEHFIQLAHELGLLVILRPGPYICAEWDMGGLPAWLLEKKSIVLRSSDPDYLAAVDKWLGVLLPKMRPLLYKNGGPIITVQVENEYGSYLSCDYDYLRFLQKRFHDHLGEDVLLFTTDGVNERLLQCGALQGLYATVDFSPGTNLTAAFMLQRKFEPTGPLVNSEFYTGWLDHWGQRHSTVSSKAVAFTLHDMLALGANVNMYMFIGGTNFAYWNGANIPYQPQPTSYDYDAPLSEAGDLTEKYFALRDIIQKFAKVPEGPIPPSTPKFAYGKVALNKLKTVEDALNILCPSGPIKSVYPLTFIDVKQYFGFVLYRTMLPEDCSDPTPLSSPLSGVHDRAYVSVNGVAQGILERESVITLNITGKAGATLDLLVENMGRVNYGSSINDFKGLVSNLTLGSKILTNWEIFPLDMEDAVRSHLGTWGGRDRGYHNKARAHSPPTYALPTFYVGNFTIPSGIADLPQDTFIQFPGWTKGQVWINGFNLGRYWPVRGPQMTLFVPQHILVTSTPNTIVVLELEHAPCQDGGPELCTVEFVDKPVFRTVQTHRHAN
As to the kind of experiment: Binding affinity to bovine liver beta-galactosidase assessed as induction of changes in enzyme molar ellipticity by CD spectroscopy. In outline: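 The bovine liver enzyme stock was diluted in 5 mM HEPES and kept on ice. It was mixed 1:1 by volume with aqueous inhibitor stock and equilibrated. Ellipticity was recorded from 190–275 nm at 0.5 nm resolution in a 10 mm path cell, averaging 5 scans. Spectra were background-corrected for unbound inhibitor and buffer.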

For test [2], the target named is T2, Beta-galactosidase (Bos taurus, UniProt Q58D55).
T2 sequence (Q58D55 whole entry): T1 sequence (whole entry)
Briefly: Inhibition of bovine liver beta-galactosidase using 4-nitrophenyl-beta-D-galactopyranoside substrate measured over 240 mins at 10 mins intervals by UV/Vis spectroscopy. The method, boiled down:
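Bovine liver enzyme in 5 mM HEPES pH 7.50; 4-nitrophenyl-β-D-galactopyranoside mixed with 11 inhibitor dilutions (stocks 0.005–200 μM), equilibrated 30 °C 30 min, then enzyme added. Absorbance at 405 nm followed 240 min; final reads converted to percent inhibition against buffer control, plotted versus log inhibitor concentration; duplicates.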

In test [3] the test system is Aspergillus oryzae. As to the kind of experiment: Inhibition of Aspergillus oryzae beta-galactosidase using 2-chloro-4-nitrophenyl b-dgalactopyranoside substrate by Lineweaver-Burk plot.
In test [4] the test system is Aspergillus oryzae. As to the kind of experiment: Binding affinity to Aspergillus oryzae beta-galactosidase assessed as induction of changes in enzyme molar ellipticity by CD spectroscopy.
For test [5], the target named is T1, Beta-galactosidase (Bos taurus). Briefly: Competitive inhibition of bovine liver beta-galactosidase using 4-nitrophenyl-beta-D-galactopyranoside substrate measured over 240 mins at 10 mins intervals by UV/Vis spectroscopy based Eddie-Hofstee plot.
Test [6] has as its system Aspergillus oryzae. Briefly: Inhibition of Aspergillus oryzae beta-galactosidase using 2-chloro-4-nitrophenyl b-dgalactopyranoside substrate by Eddie-Hofstee plot.
The nature of test [7]: Inhibition of Aspergillus oryzae beta-galactosidase using 2-chloro-4-nitrophenyl b-dgalactopyranoside substrate.
The target in test [8] is T2, Beta-galactosidase. As to the kind of experiment: Inhibition of bovine liver beta-galactosidase pre-incubated for 30 mins with 4-nitrophenyl-beta-D-galactopyranoside substrate before enzyme addition measured over 45 mins at 27 secs intervals by UV/Vis based spectroscopy. The method, boiled down:
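Bovine liver enzyme (stock aliquot thawed, diluted in 5 mM HEPES, kept on ice). Varied 4-nitrophenyl-β-D-galactopyranoside with fixed inhibitor, pH 7.50 HEPES, equilibrated 30 °C 30 min before enzyme; 405 nm read for 45 min. Initial rates via ε 13,300 M−1 cm−1, fitted Michaelis-Menten at ≥2 inhibitor levels; competitive Ki from K′m = Km(1+[I]/Ki); duplicates, Lineweaver-Burk check.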

The target in test [9] is T1, Beta-galactosidase (Bos taurus). Briefly: Competitive inhibition of bovine liver beta-galactosidase using 4-nitrophenyl-beta-D-galactopyranoside substrate measured over 240 mins at 10 mins intervals by UV/Vis spectroscopy based Lineweaver-Burk plot.
Test [10] in a line: Inhibition of Aspergillus oryzae beta-galactosidase using 2-chloro-4-nitrophenyl b-dgalactopyranoside substrate relative to control.

Each structure is given as a SMILES string. Calls of active or inactive are those of the source. The calls are words filed in the database; no cut-off is given here.

What is called IC50 is the midpoint of a concentration-inhibition curve. As usually defined, the Ki is a dissociation constant, usually derived from enzyme kinetics or from competition with a known ligand. Take `N=C1N[C@H](CO)[C@H](O)[C@H](O)[C@H]1O`: the result in test [1] and in test [4] was inactive. The values for the half-maximal inhibitory concentration (IC50) in test [2] and in test [10] were above 50000 nM and 830 nM, respectively. In addition, in [3], the inhibition activity result was “Active”. For the same compound, the “competitive inhibition (qualitative call)” value (shortened to “competitive inhibition”) in [5] was “Active”. In test [6], the “inhibition activity (qualitative)” value is “Active”. Besides, the values for the inhibition constant Ki in test [7] and in test [8] were 150 nM and 2000 nM, respectively. Besides, the “Inhibition mode (qualitative, Lineweaver-Burk)” value (from here on “Inhibition mode”) in test [9] was “Active”.
Consider `OC[C@H]1N/C(=N\Cc2ccccc2)[C@H](O)[C@@H](O)[C@H]1O`, for which the outcome in test [1] and in test [4] was inactive. Moreover, the IC50 in test [2] was 18.9 nM; in test [10] it was 49 nM. For the same compound, the inhibition activity result in [3] is “Active”. Also, the “competitive inhibition” value in test [5] was “Active”. For the same compound, the “inhibition activity (qualitative)” value in test [6] is “Active”. In addition, the figures for the inhibition constant Ki in test [7] and in test [8] were 21.1 nM and 0.05 nM, respectively. Besides, in test [9], the “Inhibition mode” value is “Active”.
For the compound `CO[C@H]1C(NCc2ccc(C)cc2)=N[C@H](CO)[C@H](O)[C@@H]1O`, the result in [1] and in test [4] was inactive. In addition, the IC50 in [2] was determined as 10800 nM; in test [10], 41400 nM. Further, the inhibition activity result in [3] was “Active”. Also, the “competitive inhibition” value in test [5] is “Active”. Further, in test [6], the “inhibition activity (qualitative)” value was “Active”. Also, the values for the inhibition constant Ki in test [7] and in [8] were 3400 nM and 1500 nM, respectively. The “Inhibition mode” value in [9] is “Active”.
As to `Cc1ccc(C/N=C2\N[C@H](CO)[C@H](O)[C@H](O)[C@H]2O)cc1`, the IC50 came out at 57.6 nM in [2] and 36 nM in test [10]. The inhibition activity result in [3] was “Active”. Moreover, the “competitive inhibition” value in test [5] is “Active”. In addition, the “inhibition activity (qualitative)” value in [6] is “Active”. Also, the inhibitory constant (Ki) in [7] turned out to be 8 nM; in test [8] it was 0.07 nM. In [9], the “Inhibition mode” value is “Active”.
As to `OC[C@H]1N/C(=N\CC2CC2)[C@H](O)[C@@H](O)[C@H]1O`, the half-maximal inhibitory concentration (IC50) is above 1400 nM in [2] and 36 nM in test [10]. In addition, the inhibition activity entry in test [3] was “Active”. Also, in [5], the “competitive inhibition” value was “Active”. The “inhibition activity (qualitative)” value in test [6] was “Active”. For the same compound, the inhibitory constant (Ki) in [7] was 9.5 nM; in test [8], 0.39 nM. Also, the “Inhibition mode” value in test [9] was “Active”.
`OC[C@H]1N/C(=N\CC2CCCCCC2)[C@H](O)[C@@H](O)[C@H]1O`: the IC50 worked out at 45.4 nM in test [2] and 36 nM in [10]. In [3], the inhibition activity result was “Active”. For the same compound, the “competitive inhibition” value in test [5] is “Active”. Besides, the “inhibition activity (qualitative)” value in test [6] was “Active”. Also, the inhibitory constant (Ki) came to 6.3 nM in [7] and 0.16 nM in test [8]. In addition, in [9], the “Inhibition mode” value is “Active”.
On to `OC[C@H]1N/C(=N\CCCc2ccccc2)[C@H](O)[C@@H](O)[C@H]1O`, for which the results for the concentration for half-maximal inhibition (IC50) in test [2] and in test [10] were 41.3 nM and 36 nM, respectively. In addition, the inhibition activity entry in test [3] is “Active”. Besides, in test [5], the “competitive inhibition” value was “Active”. For the same compound, the “inhibition activity (qualitative)” value in test [6] is “Active”. Also, the results for the inhibitory constant (Ki) in test [7] and in [8] were 8.6 nM and 0.06 nM, respectively. Further, in test [9], the “Inhibition mode” value was “Active”.

These data come from ChEMBL document CHEMBL4043205, “Picomolar inhibition of β-galactosidase (bovine liver) attributed to loop closure” (Bioorg Med Chem, 2017).
